Measurements pooled from the literature.
Protocols differ between the studies behind these lines.
Target: Tyrosine-protein kinase ABL2 (ABL2, Homo sapiens, UniProt P42684)

C1=C/COCc2cc(ccc2OCCN2CCCC2)Nc2nccc(n2)-c2cccc(c2)COC/1 — remaining binding (binding; 0.1 µM): 74%
COc1ccc2[nH]c3c4[nH]c5ccc(OC)cc5c4c4c(c3c2c1)C(=O)NC4=O — remaining binding (binding, competition with immobilised ligand; 1 µM): 82%
C#Cc1cc(-c2cc(Nc3nc(N[C@@H](C)c4ccc(F)cn4)ncc3Cl)n[nH]2)ccc1C=O — inhibition (enzyme activity, inhibitor; 0.2 µM): 26.4%
CC#CC(=O)N1CCC[C@H]1c1nc(-c2ccc(C(=O)Nc3ccccn3)cc2)c2c(N)nccn12 — inhibition (enzyme activity, inhibitor; 1 µM): 10%
Cc1ccc(NC(=O)c2ccnc(C(F)(F)F)c2)cc1-c1cc(OCCO)nc(N2CCOCC2)c1 — remaining binding (binding, competition with immobilised ligand; 1 µM): 99%
COc1ccc2oc(-c3ccc4nc(N)oc4c3)c/c(=N\c3ccccc3NC(=O)CCN)c2c1 — remaining binding (binding; 1 µM): 101%
CO[C@@H]1[C@H](N(C)C(=O)c2ccccc2)C[C@H]2O[C@]1(C)n1c3ccccc3c3c4c(c5c6ccccc6n2c5c31)C(=O)NC4 — inhibition (enzyme activity, inhibitor; 1 µM): 17%
CCCCC(=O)Nc1ccc(-c2ccc3ncn(CCC)c(=O)c3c2)cn1 — remaining binding (binding, competition with immobilised ligand; 0.5 µM): 100%
